Results: ChEMBL document CHEMBL1138494, “Human glucagon receptor antagonists with thiazole cores. A novel series with superior pharmacokinetic properties” (J Med Chem, 2009)

What was measured:
[1] = Oral bioavailability in fasted Sprague-Dawley rat at 3.9 mg/kg by HTLC-MS/MS analysis; format: ADME, organism-based; details: in vivo
In short: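 Separate intravenous and peroral dosing arms per compound, with plasma concentration followed against time. Oral bioavailability (F_po) is reported per compound together with the intravenous half-life and clearance. The dose used for each arm is listed per compound.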

[2] = Tmax in fasted Sprague-Dawley rat at 1.9 mg/kg, iv and 3.9 mg/kg, po by HTLC-MS/MS analysis; format: ADME, organism-based; details: in vivo
In short: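 Plasma concentration–time profiles were recorded after separate intravenous and peroral dosing at the per-compound doses listed. T_max is reported in min alongside C_max (ng/mL), intravenous half-life and clearance ((mL/min)/kg).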

Glucagon receptor = Glucagon receptor (Homo sapiens, UniProt P47871); test: Displacement of [125I]porcine glucagon from human recombinant glucagon receptor expressed in BHK cells by scintillation proximity assay; format: cell-based
Glucagon receptor, sequence (P47871 whole entry): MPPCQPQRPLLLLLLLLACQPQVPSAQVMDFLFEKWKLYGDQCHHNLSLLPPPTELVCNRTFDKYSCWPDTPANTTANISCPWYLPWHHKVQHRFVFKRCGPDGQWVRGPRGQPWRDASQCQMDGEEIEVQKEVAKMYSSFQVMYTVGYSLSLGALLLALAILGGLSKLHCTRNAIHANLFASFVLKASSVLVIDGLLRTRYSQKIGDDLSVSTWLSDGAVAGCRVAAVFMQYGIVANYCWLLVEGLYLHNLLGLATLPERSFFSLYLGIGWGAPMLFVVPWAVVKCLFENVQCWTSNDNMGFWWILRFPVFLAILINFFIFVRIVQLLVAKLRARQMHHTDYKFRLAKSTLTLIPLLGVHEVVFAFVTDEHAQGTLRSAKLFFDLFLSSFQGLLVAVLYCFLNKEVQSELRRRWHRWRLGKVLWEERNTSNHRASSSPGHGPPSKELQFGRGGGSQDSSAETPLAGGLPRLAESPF

Homo sapiens [3] = species on record: Homo sapiens; test: Selectivity for human recombinant glucagon receptor over human GLP1R
Homo sapiens [4] = species on record: Homo sapiens; test: Selectivity ratio of IC50 for human recombinant glucagon receptor to IC50 for human recombinant GIPR
In short: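 Competition binding of compounds to recombinant human glucagon and GIP receptors on BHK cell membranes, run in parallel as a scintillation proximity assay and, for selected compounds, as a membrane filtration assay.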

[5] = biological target: T1, Gastric inhibitory polypeptide receptor (Homo sapiens, UniProt P48546); test: Displacement of [125I]porcine GIP from human recombinant GIPR receptor expressed in BHK cells by scintillation proximity assay; format: cell-based
T1 sequence (P48546 whole entry): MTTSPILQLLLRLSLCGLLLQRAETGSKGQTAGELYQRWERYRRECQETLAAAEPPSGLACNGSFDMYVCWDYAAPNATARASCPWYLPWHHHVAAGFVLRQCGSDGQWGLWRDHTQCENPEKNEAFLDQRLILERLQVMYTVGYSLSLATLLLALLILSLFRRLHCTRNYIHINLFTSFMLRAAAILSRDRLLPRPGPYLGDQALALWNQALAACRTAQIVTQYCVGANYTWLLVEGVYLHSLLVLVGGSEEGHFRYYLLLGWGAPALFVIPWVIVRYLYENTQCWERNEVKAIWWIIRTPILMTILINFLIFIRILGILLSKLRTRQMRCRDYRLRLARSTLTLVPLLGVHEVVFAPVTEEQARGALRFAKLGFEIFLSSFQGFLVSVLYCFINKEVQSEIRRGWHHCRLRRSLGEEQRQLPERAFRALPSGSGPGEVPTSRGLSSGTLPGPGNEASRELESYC

[6] = Cmax in fasted Sprague-Dawley rat at 1.9 mg/kg, iv and 3.9 mg/kg, po by HTLC-MS/MS analysis; format: ADME, organism-based; details: in vivo
In short: (§1)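 Rats were dosed intravenously and perorally in separate arms, and plasma concentration-time profiles were obtained. Half-life was taken from the iv arm. Clearance, oral bioavailability, Cmax and Tmax were derived from the profiles.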

[7] = Clearance in fasted Sprague-Dawley rat at 1.9 mg/kg, iv and 3.9 mg/kg, po by HTLC-MS/MS analysis; format: ADME, organism-based; details: in vivo; in short: as §1
[8] = Half life in fasted Sprague-Dawley rat plasma at 1.9 mg/kg, iv by HTLC-MS/MS analysis; format: ADME, organism-based; design: dose 1.9 mg/kg, route intravenous; in short: as §1

- bioavailability [1]: 3%
- Tmax [2]: 30 min
- IC50 (Glucagon receptor): 48 nM
- fold change (FC) (Homo sapiens [3]): > 50
- fold change (FC) (Homo sapiens [4]): 5
- IC50 [5]: 368 nM
- Cmax [6]: 36 ng/mL
- clearance [7]: 44 mL/min/kg
- half-life [8]: 35 min
SMILES: O=C(O)CCNC(=O)c1ccc(CN(c2ccc(C3=CCCCC3)cc2)c2nc(-c3ccc(C(F)(F)F)cc3)cs2)cc1
